Test results published in paper PMC6500440 (International Journal of Nanomedicine, 2019).
Read-outs that look alike come from different tables or passages of the source.

Assays:
[1] = cited from earlier work
[2] = Gel permeation chromatography; assay type: physicochemical
Summary of the method: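 Test peptide alone in buffer, no phospholipid, at 1, 5 and 10 mg/mL; one condition also incubated at 50°C. Analysed by size-exclusion GPC on a TSK G3000SWx column (7.8 mm×30 cm), eluted with PBS at 1.0 mL/min at ambient temperature, UV detection at 220 nm. Molecular weight was assigned from retention time.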

[3] = Lipid solubilization assay; assay type: physicochemical; details: 5.0 mg/mL LUVs in 10 mM sodium phosphate buffer pH 7.4, before addition of 22A peptide
Summary of the method: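 Phospholipid (POPC or egg sphingomyelin) chloroform stock was dried under nitrogen and hydrated in 10 mM sodium phosphate, pH 7.4. It then went through 5–7 freeze-thaw cycles and was extruded 10 times through 100 nm membranes, at 25°C for POPC and 45°C for eSM. The 5.0 mg/mL LUV suspension was read for turbidity as UV absorbance at 600 nm on a microplate spectrophotometer.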

[4] = Dynamic light scattering particle size; assay type: physicochemical
Summary of the method: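 LUVs (POPC or egg sphingomyelin) were made by drying the chloroform stock under nitrogen, hydrating in 10 mM sodium phosphate pH 7.4, doing 5–7 freeze-thaw cycles, and extruding 10× through 100 nm membranes (25°C POPC, 45°C eSM). For sHDL, 5.0 mg/mL lipid and peptide solutions were mixed 1:1 wt/wt (~3.75:1 molar). Samples were diluted to 1.0 mg/mL peptide, and intensity- and volume-weighted distributions were read at 25°C.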

[5] = biological target: the molecule itself; assay: SEC + other: dynamic light scattering
[6] = as restated in Results, no reference given
[7] = 22A 1 mg/mL in buffer without phospholipid, after incubation at 50°C
[8] = 22A in buffer without phospholipid, before dissociation
[9] = lipid LUV + 22A 1:1 wt/wt incubated 24 hr at 25°C

In the case of synthetic sphingomyelin [sSM], the “transition temperature (Tm)” value [1, 6] is listed as “approximately 40 °C”.

In the case of PVLDLFRELLNELLEALKQKLK [22A], the “GPC retention time of monomeric peptide” value [2, 7] is reported as 14.9 min, the “molecular weight corresponding to GPC retention time, monomeric peptide” value [2, 7] is reported as ~ 2500 Da and the “association state of peptide without lipid” value ([2]; 22A in buffer without phospholipid, 1, 5 and 10 mg/mL, initial, GPC and DLS) is reported as “self-associated”. For the same molecule, the “GPC retention time of self-associated peptide” value [2, 8] was 9.6 min and the “molecular weight corresponding to GPC retention time, self-associated peptide” value [2, 8] was ~ 145,000 Da.

In the case of `CCCCCCCC/C=C\CCCCCCCC(=O)O[C@H](COC(=O)CCCCCCCCCCCCCCC)COP(=O)([O-])OCC[N+](C)(C)C` [POPC, 1-palmitoyl-2-oleoyl-sn-glycero-3-phosphocholine], the “transition temperature (Tm)” value [1, 6] is given as −2 °C, the “transition temperature (Tm)” value [1] is given as −2 °C and the “UV 600 nm absorbance (turbidity) of LUV solution” value [3] is given as 0.26. The LUV diameter ([4]; extruded LUVs, 5.0 mg/mL solutions, before addition of 22A peptide) was 120 nm, the “DLS volume (distribution, %): LUV” value [4, 9] was 0.1% and the “DLS volume (distribution, %): sHDL” value [4, 9] was 99.9%. The “DLS intensity (size, nm): LUV” value ([4]; lipid LUV + 22A 1:1 wt/wt incubated 24 hr at 25°C, remaining liposomes) was 137.3 nm, the “DLS volume (distribution, %): sHDL” value ([4]; lipid LUV + 22A 1:1 wt/wt incubated 24 hr at 37°C) was 100% and the “DLS volume (distribution, %): sHDL” value ([4]; lipid LUV + 22A 1:1 wt/wt incubated 24 hr at 50°C) was 100%.

PVLDLFRELLNELLEALKQKLK [ESP-24218 peptide (22A), ApoA-I-mimetic peptide]: binds [5].
